Compound activity (PubChem)
NCF1 inh – p47phox (human) inhibition. p47phox/p22phox peptide binding, fluorescence polarization, 2 h. inhibition, % at 24.7 µM. hit rate 0.53% among 220,000. AID 1274;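 active means inhibition above about 30%, limit read from the data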;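 further: 0% = p47phox with labelled peptide and 100% = labelled peptide alone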
Target sequence (P14598 whole entry, looked up): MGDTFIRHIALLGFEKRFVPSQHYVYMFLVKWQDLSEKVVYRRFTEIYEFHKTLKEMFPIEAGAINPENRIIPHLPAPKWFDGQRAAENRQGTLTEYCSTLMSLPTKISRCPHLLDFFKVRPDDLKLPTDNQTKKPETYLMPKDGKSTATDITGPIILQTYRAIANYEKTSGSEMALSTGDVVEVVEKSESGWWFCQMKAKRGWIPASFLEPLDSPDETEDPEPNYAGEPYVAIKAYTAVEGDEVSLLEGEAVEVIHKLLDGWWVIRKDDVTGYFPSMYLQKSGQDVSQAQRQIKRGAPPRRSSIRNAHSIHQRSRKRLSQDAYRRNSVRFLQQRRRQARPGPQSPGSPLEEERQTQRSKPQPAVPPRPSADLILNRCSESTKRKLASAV
RBBP9 inhibitor – blocks human serine hydrolase RBBP9; O75884; recombinant RBBP9, FP-Rh probe fluorescence polarization; inhibition, % at 7.94 µM; hit rate 0.2% among 220,000;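 active means inhibition above the campaign mean of all tested compounds plus 3 SD, cut at about 14% in these data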;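 further: plate controls were DMSO wells with RBBP9 for no effect and wells lacking RBBP9 protein for full effect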
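Assay system: recombinant human RBBP9; Reagent: Serine-hydrolase probe FP-Rh, 375 nM pre-mixing; Doses: 7.94 µM single dose, 0.794% DMSO; Incubation: 30 min then 45 min, 25 °C; Detection: fluorescence polarization (mP), excitation 525 nm, emission 598 nm; Evaluation: percent inhibition from mP, scaled between DMSO and no-protein wells.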
KCC2 mod – KCC2 (human) Cl- transport modulation. Q9H2X9. KCC2 cells, thallium flux FluoZin-2 fluorescence. B-score of Tl+ flux slope (higher = more flux/activation; lower = inhibition) at 10 µM. hit rate 2.2% among 190,000. AID 1456;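 active means thallium flux slope and its plate-corrected score both differing from the plate sample mean at a set confidence after two filtering rounds, in either direction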;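 further: slope of fluorescence scaled to starting intensity during 10 to 20 s after thallium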
14-3-3 Bad inh – disrupts binding of bovine 14-3-3 zeta to phospho-Bad peptide; P63103; TR-FRET 14-3-3zeta/Dy647-pBad peptide displacement, 1 h; inhibition, % at 21.7 µM; hit rate 0.71% among 220,000;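 active means inhibition above about 70%, limit read from the data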;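 further: 0% = full 14-3-3 plus peptide FRET controls and 100% = background without 14-3-3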
Target sequence (P63103 whole entry, looked up): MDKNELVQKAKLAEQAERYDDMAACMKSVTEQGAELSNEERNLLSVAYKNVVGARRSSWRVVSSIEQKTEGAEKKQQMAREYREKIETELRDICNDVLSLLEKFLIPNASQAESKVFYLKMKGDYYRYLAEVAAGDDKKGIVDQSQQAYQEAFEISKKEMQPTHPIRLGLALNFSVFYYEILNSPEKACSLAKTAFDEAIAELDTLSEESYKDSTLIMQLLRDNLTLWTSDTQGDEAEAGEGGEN
ROMK primary – human ROMK K+ channel modulation, primary screen. P48048. Tet-inducible ROMK, thallium flux fluorescence; actives lie on both sides. B-score at 10 µM. hit rate 2% among 130,000. AID 1918;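 active means signal ratio slope over the read window, or its plate-corrected B-score, at least 3 SD from the plate mean, either direction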;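 further: B-score of the F/F0 ratio slope over 7 to 12 s after thallium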
WT yeast gro inh – growth inhibition of WT yeast, mitochondrial fusion screen | mitochondrial fusion phenotypic screen, WT strain | AID 1362 | inhibition, % at 10 µM | hit rate 2.1% among 190,000; in the data active means inhibition above about 58%; tested in S. cerevisiae
Starred values were filed as active, the others as inactive; . = no result given; [ ] = dose if it differs, or a comment. The list is not random: actives were taken first. Their share in the collection is about 5.8%.

SMILES	NCF1 inh	RBBP9 inhibitor	KCC2 mod	14-3-3 Bad inh	ROMK primary	WT yeast gro inh
CCc1ccc(C(=O)Nc2cc(C)ccc2F)s1	-13	2	0.34	-11	.	15
COc1ccc(Oc2cccc(Cl)c2CNC(=O)CCCC(=O)O)cc1	-9	0	-0.47	-6	.	.
N#Cc1c(NC(=S)NC(=O)c2ccccc2)sc2c1CCCC2	-6	-5	0.011	-8	-0.1	-3
NC(=O)C1CCN(C(=S)c2ccc(-c3ccc(Br)cc3)o2)CC1	-1	-10	0.29	-2	-0.088	-2
CCc1ccc2nc(NC(=O)c3ccc4c(=O)[nH]c(CN5CCOCC5)nc4c3)sc2c1	0	-2	-0.028	94*[fluorescence artefact?]	.	7
Cc1ccc(-c2csc(=S)[nH]2)cc1	6	-11	100*	-14	10*	55
O=C(Nc1cccnc1)Nc1cc(Cl)cc(Cl)c1	-23	-47	-0.11	3	0.45	77*
Cc1ccc(C(C(=O)NC(C)(C)C)N(Cc2cccs2)C(=O)c2csnn2)cc1 (centres undefined)	.	-4	0.27	.	-0.4	.
O=[N+]([O-])c1cccc(-c2csc(N/N=C/c3cccc(O)c3)n2)c1	-3	-6	.	-16	0.11	84*
FC(F)(F)c1cc(-c2ccccc2)nc(NCc2cccs2)n1	-8	-4	1	-1	-0.62	70*
CCN(c1ccccc1)S(=O)(=O)c1ccc(Cl)c(NC(=O)CSc2ncn[nH]2)c1	-29	-5	0.68	0	-0.61	5
Fc1ccc(-c2nc(-c3cccs3)[nH]c2-c2ccc(F)cc2)cc1	-17	-9	-0.97	-18	0.3	78*
COC(=O)c1ccc(C(=O)O)nc1	0	0	-0.069	29	.	.
S=C(Nc1ccccc1Oc1ccccc1)NC1CCCC1	5	5	-0.43	-3	-0.7	68*
O=C(NC(=S)Nc1cc(S(=O)(=O)N2CCOCC2)ccc1O)c1ccco1	-12	-4	0.052	-14	0.099	-9
CN1CC(c2ccccc2Cl)C2(COc3ccccc3C2=O)C12C(=O)Nc1ccccc12 (centres undefined)	-12	-7	-0.099	-4	.	59*
CCOc1ccc(N2C(=O)c3cccnc3C2Nc2ccc(Cl)cc2)cc1 (centres undefined)	-22	-3	.	15	-1.3	8
Cn1c(=O)c([N+](=O)[O-])c(-n2cnc3ccccc32)c2ccccc21	0	0	-0.4	0	.	.
Cc1ccc(CSc2ncnc3c2cnn3-c2ccccc2)cc1	3	1	1.1	3	.	-29
CC(=O)n1cc([C@H]2C=C(C(=O)Nc3ccccc3)O[C@@H](OCCCCO)C2)c2ccccc21	-26	-6	-5.1*	0	.	6
c1csc(C(c2nnnn2C2CCCCC2)N2CCCC3(CCCCC3)C2)c1 (centres undefined)	-18	-10	0.19	-4	.	62*
Cc1ccnc(NC(=O)c2cccs2)c1	-1	1	0.6	86*	.	1
CC(C)c1ccc(OC(=O)NCCO)cc1	41*	6	.	-4	-0.0042	-1
CCN(CC)C(=S)SC1CCCCN(C(=O)c2ccc(F)cc2)C1=O (centres undefined)	-6	-10	-0.26	-8	-1.4	20
CC/C(=N/OC(=O)c1cccc(C)c1)C(=O)c1cccs1	13	-9	0.094	10	0.46	11
SMILES	NCF1 inh	RBBP9 inhibitor	KCC2 mod	14-3-3 Bad inh	ROMK primary	WT yeast gro inh
CC(C)(C)OC(=O)N1CCC[C@H]1C(=O)NCc1ccc(Cl)cc1Cl	4	-3	-0.53	-5	-0.037	-10
Cn1c(SCc2c(F)cccc2Cl)nc2c(c1=O)SCC2	-19	-3	-2.7	-11	.	66*
COc1ccc(N(CC(=O)N/N=C(\C)CCc2ccccc2)S(=O)(=O)c2ccc(C)cc2)cc1	-2	-5	0.13	3	.	.
O=C(NCC1CCCO1)C1CCCN1C(=O)Nc1ccc(Cl)c(Cl)c1 (centres undefined)	4	-8	-1.1	8	0.01	5
CC(=O)Nc1ccc(S(=O)(=O)N2CCCC(C(=O)O)C2)cc1 (centres undefined)	-4	-11	0.86	2	-0.34	-12
Cc1nc(C)c(C(=O)Nc2ccc(Oc3ccccc3)cc2)o1	-9	-5	-4*	-5	-1.2	14
COc1ccccc1NC(=S)N(Cc1ccccn1)Cc1ccccc1Cl	-7	-9	-0.36	-27	0.18	67*
O=C(CNC(=S)N(Cc1ccccc1)Cc1cccs1)NCc1ccc(F)cc1	-1	-5	-0.65	-3	-0.56	61*
Cc1ccc(Nc2ccc(C(=O)O)cc2N)cc1	-14	-2	0.42	-1	.	73*
CSc1nc(-c2ccccc2)[nH]c(=S)c1C(C)=O	-6	7	21*	4	4.7*	0
COc1ccc(C(NC(C)=O)c2cc(Cl)c3cccnc3c2O)cc1OC (centres undefined)	-13	-4	0.51	-15	-0.38	-8
CCCn1c2c(c(O)c(C(=O)Nc3nc(C)cs3)c1=O)CCCC2	-2	4	-0.34	-5	.	-14
CC(C)(C)NC(=O)NC(=O)COC(=O)Cc1coc2ccc3ccccc3c12	-5	-12	0.48	7	-0.17	70*
COc1ccc(NCc2nn(CC(=O)c3ccc(Br)cc3)c3[n+]2CCCCC3)cc1	1	-2	-0.18	-12	-0.15	-1
CCN(C(=O)Cc1ccccc1OC)c1nnc(-c2ccncc2)s1	0	-13	1.2	79*	0.25	-8
C=C(C)CNC(=S)Nc1cccc(S(=O)(=O)NC2=NCCC2)c1	-5	4	0.88	-12	0.079	-12
O=C(NCc1cccc(Br)c1)C1CC(c2ccccc2C(F)(F)F)=NO1 (centres undefined)	11	.	-1.1	2	.	.
CC1CCCN(c2nc(-c3cccnc3)nc3scc(-c4ccccc4)c23)C1 (centres undefined)	-77	-8	-1.5	-11	-1.5	61*
O=C(Nc1ccc2oc(-c3cccnc3)nc2c1)c1ccc2c(c1)OCCO2	-11	-7	.	81*	0.26	3
COc1cccc(C2CC(C(F)(F)F)n3ncc(C(=O)Nc4c(C)n(C)n(-c5ccccc5)c4=O)c3N2)c1 (centres undefined)	4	-2	0.24	-1	.	3
COc1ccccc1-c1nc(=S)c(C(C)=O)c(C)[nH]1	5	-5	1.2	-2	0.17	.
CCOC(=O)c1ccc(Oc2nc(OC)nc(N(C)C)n2)cc1	-2	-4	0.071	12	.	-6
